# Results taken from publication PMC6718330 (European journal of medicinal chemistry, 2019).
# “Also recorded” adds a separate entry of the source.
# Tests used:
# [1] = tested on: cruzain and rhodesain; assay: Primary screen of the MMV400 at 5 µM against cruzain and rhodesain; type: biochemical, Trypanosoma cruzi; Trypanosoma brucei; conditions: primary screen at 5 µM
# In short: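 Fluorimetric screen of the library at 5 µM against recombinant cruzain and rhodesain (1 nM each). Substrate was 2.5 µM Z-FR-AMC in 0.1 M sodium acetate pH 5.5 with 0.01% Triton X-100 and 1 mM β-mercaptoethanol. Runs had no pre-incubation or 10 min enzyme–compound pre-incubation, two duplicates each. AMC release was read at 340/440 nm for 5 min at 12 s intervals; DMSO and E-64 served as controls.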
# [2] = tested on: T.cruzi (Y strain); assay: Trypomastigote release from T. cruzi-infected peritoneal macrophages; type: cell-based, Trypanosoma cruzi; conditions: 50 µM
# [3] = target: rhodesain (Trypanosoma brucei rhodesiense, UniProt Q95PM0); assay: Rhodesain enzymatic assay; type: biochemical
# [4] = target: T1, cruzain (Trypanosoma cruzi, UniProt P25779); assay: Aggregation assays against cruzain; type: biochemical; conditions: for Sensitivity of inhibition to pre-incubation with BSA: BSA 2 mg/mL in Triton X-100 0.001%; for Sensitivity of inhibition to detergent (Triton X-100): absence, 0.01% and 0.1% Triton X-100, 10 min pre-incubation with cruzain
# In short: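 Recombinant cruzain (1 nM) was pre-incubated with the test compound for 10 min at room temperature, with no Triton X-100, 0.01% or 0.1% Triton X-100. Percent inhibition was compared across detergent levels. In a BSA variant, compound sat 5 min with BSA (2 mg/mL in 0.001% Triton), then 5 min with cruzain, before substrate was added, run alongside a BSA-free control. Fluorogenic Z-FR-AMC read-out was at 340/440 nm.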
# [5] = target: T1, cruzain; assay: Cruzain enzymatic assay; type: biochemical; conditions: for Mechanism of inhibition against cruzain: Lineweaver-Burk plots
# [6] = target: rat cathepsin B (Rattus norvegicus, UniProt P00787); assay: Cathepsin B inhibition assay; type: biochemical; conditions: read-out: Inhibition of cathepsin B (greatest observed)
# In short: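 Buffer: 100 mM sodium phosphate, 100 mM NaCl, 1 mM EDTA, 1 mM DTT, 0.01% CHAPS, 25°C. Test compound at 100 µM or 50 µM, with or without 5 min enzyme pre-incubation. Fluorescence at 380/440 nm for 15 min. Percent inhibition versus 2% DMSO; E64 1 µM positive control. Two independent experiments, each in triplicate.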
# [7] = tested on: Peritoneal macrophages of C57BL/6 mice; assay: LDH cytotoxicity assay in peritoneal macrophages; type: cell-based, mouse; conditions: 3.125 µM, 24 h
# [8] = tested on: Nitric oxide levels in macrophage culture; assay: Nitric oxide detection; type: cell-based, mouse; conditions: culture supernatant after 11 days; 12 at 3.125 µM, IFN-γ 100 ng/mL
# In short: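 Peritoneal macrophages from thioglycolate-elicited female C57BL/6 mice (8–10 wk) were plated at 2 × 10^5/well, adhered 3 h, then rested overnight. They were infected 2 h with Y-strain T. cruzi trypomastigotes (5:1 parasite:cell), washed, then given test compound or IFN-γ at 37°C, 5% CO2. Day-11 supernatant plus Griess reagent, 10 min, A540 for nitrite. Three independent experiments in triplicate; mean ± SEM.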
# T1 sequence (P25779 123-467): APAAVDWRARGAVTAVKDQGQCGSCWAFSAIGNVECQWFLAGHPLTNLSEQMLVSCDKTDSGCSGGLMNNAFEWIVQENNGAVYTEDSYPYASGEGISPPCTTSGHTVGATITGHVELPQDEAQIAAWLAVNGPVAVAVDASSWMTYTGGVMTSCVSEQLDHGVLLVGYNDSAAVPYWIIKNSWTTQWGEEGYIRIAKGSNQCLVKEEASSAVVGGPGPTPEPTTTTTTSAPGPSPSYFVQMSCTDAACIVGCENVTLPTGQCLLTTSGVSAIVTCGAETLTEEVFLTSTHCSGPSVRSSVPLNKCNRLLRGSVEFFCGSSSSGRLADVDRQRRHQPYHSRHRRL
# Sequence of rat cathepsin B (P00787 80-339): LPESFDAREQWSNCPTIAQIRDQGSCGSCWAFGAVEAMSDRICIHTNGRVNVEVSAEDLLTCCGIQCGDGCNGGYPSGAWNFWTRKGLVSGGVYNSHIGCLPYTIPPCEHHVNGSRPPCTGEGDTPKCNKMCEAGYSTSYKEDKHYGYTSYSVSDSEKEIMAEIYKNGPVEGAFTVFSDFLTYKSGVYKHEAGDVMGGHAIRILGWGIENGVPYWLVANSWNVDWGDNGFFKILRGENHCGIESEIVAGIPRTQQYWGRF
Molecule,Over 50% cruzain and rhodesain inhibition? [1],Sensitivity of inhibition to pre-incubation with BSA [4],also measured
CCOc1ccc(/C=C/c2nc(=O)c3ccccc3o2)cc1 [Compound 1],yes,,
Cn1c(=O)n(C)c2cc(CNCCNc3ccnc4cc(Cl)ccc34)ccc21 [Compound 2],yes,not sensitive to detergent nor BSA incubation,Trypanocidal activity in initial screen [2]: trypanocidal activity; Ki [3]: 1.4 µM; Mechanism of inhibition versus rhodesain ([3]; Lineweaver-Burk plots): mixed mechanism; also recorded: mixed-type inhibitor
Cc1cc(Nc2ccc(C)c(Cl)c2)n2nc(C(F)(F)F)nc2n1 [Compound 3],no,,
Cc1nc2ccccc2c(O)c1CC=C(Cl)Cl [Compound 4],yes,,
c1ccc(-c2ccc(-c3nc4ccccc4[nH]3)cc2)cc1 [Compound 5],yes,sensitive to pre-incubation with bovine serum albumin,Fluorescence in the assays (signal interference) [4]: displayed fluorescence in the assays; Sensitivity of inhibition to detergent (Triton X-100) [4]: highly sensitive to Triton
CCOc1cccc(C(=O)Nc2ccc(-c3nc4ccccc4[nH]3)cc2)c1 [Compound 6],yes,sensitive to pre-incubation with bovine serum albumin,Hill slope of dose-response curve ([5]; cruzain dose-response curve): 3.9; Fluorescence in the assays (signal interference) [4]: displayed fluorescence in the assays; Sensitivity of inhibition to detergent (Triton X-100) [4]: highly sensitive to Triton
c1ccc(CNc2nc(Nc3ccccc3)nc3ccccc23)cc1 [Compound 7],yes,not sensitive to detergent nor BSA incubation,Trypanocidal activity in initial screen [2]: trypanocidal activity; Mechanism of inhibition against cruzain [5]: competitive inhibition; inhibition at 100 µM [6]: 29%; Detergent sensitivity of inhibition at 50 µM ([4]; 50 µM compound): some detergent-sensitivity
COCCNCC(O)Cn1c2ccc(Cl)cc2c2cc(Cl)ccc21 (stereo not shown) [Compound 8],no,sensitive to pre-incubation with bovine serum albumin,Sensitivity of inhibition to detergent (Triton X-100) [4]: highly sensitive to Triton
CCOC(=O)c1c(C)n(-c2ccccc2)c2ccc(OC(=O)c3cc(OC)c(OC)c(OC)c3)cc12 [Compound 9],yes,,
CC(=O)c1ccc(NC(=O)CSc2nc(-c3ccccc3Cl)ns2)cc1 [Compound 10],yes,,
Cc1ccc(C(=O)c2oc3ccc4c(C)cc(=O)oc4c3c2C)cc1 [Compound 11],yes,,
"Cl.Cl.Clc1cc(Br)ccc1-c1ccc(CNCC2CCNCC2)o1 [Compound 12, 1-[5-(4-Bromo-2-chlorophenyl)-2-furyl]-N-(4-piperidinylmethyl)methanamine dihydrochloride]",no,not sensitive to detergent nor BSA incubation,Cytotoxicity against macrophages (LDH levels) [7]: low toxicity against murine macrophages; also recorded: did not exhibit cytotoxic activity; Trypanocidal activity in initial screen [2]: trypanocidal activity; Mechanism of inhibition against cruzain [5]: competitive inhibition; Nitric oxide production [8]: independent of NO release
COc1ccc2sc(N(Cc3cccnc3)C(=O)c3ccc(C#N)cc3)nc2c1 [Compound 13],yes,,
FC(F)(F)c1cccc(CNC2CCN(CCc3ccccc3)CC2)c1 [Compound 14],yes,,
COCCNC(=O)c1ccc(OC2CCN(Cc3ccc(F)c(F)c3)CC2)c(Cl)c1 [Compound 15],yes,,Trypanocidal activity in initial screen [2]: trypanocidal activity
"IFN-γ: Interferon gamma (100 ng/mL, Sigma) used to stimulate macrophages as comparison treatment (protein, UniProt P01579 24-161, looked up) Interferon gamma: QDPYVKEAENLKKYFNAGHSDVADNGTLFLGILKNWKEESDRKIMQSQIVSFYFKLFKNFKDDQSIQKSVETIKEDMNVKFFNSNKKKRDDFEKLTNYSVTDLNVQRKAIHELIQVMAELSPAAKTGKRKRSQMLFRG",,,Nitric oxide production [8]: increased
